What was measured:
topoisomerase IIα [1] = target: T1, topoisomerase IIα (Homo sapiens, UniProt P11388); test: kDNA decatenation assay at […] ATP; type: biochemical
topoisomerase I = target: T2, topoisomerase I (Homo sapiens, UniProt P11387); test: pBR322 DNA relaxation gel assay; type: biochemical
T2 sequence (P11387 2-765): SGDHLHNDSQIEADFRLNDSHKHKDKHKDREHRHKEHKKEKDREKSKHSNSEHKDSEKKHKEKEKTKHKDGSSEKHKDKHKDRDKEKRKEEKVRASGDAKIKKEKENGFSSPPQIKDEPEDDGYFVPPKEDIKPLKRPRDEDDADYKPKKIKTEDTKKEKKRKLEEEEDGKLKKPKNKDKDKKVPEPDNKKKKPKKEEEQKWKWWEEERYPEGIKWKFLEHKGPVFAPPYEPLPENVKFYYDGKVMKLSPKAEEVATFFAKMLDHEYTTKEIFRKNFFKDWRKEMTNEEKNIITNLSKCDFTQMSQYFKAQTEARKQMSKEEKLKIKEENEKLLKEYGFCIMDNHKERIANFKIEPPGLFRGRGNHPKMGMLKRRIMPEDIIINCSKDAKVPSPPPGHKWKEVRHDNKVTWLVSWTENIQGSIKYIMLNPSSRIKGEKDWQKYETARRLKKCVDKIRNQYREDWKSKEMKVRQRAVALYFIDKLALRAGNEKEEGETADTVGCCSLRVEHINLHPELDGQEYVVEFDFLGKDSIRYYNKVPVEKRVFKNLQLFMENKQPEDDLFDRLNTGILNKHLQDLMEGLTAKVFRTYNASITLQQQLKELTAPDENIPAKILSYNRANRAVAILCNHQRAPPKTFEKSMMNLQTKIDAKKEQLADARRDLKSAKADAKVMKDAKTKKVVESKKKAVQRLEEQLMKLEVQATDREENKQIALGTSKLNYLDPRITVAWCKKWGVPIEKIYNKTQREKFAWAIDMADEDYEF

topoisomerase IIα [2] = target: T1, topoisomerase IIα; test: kDNA decatenation gel assay; type: biochemical
In short: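 Recombinant full-length human topoisomerase IIα. Decatenation: catenated kDNA networks released as individual minicircles in an ATP-dependent reaction, resolved on gel. Cleavage: closed circular pBR322 converted to linear DNA at 37 °C. All components were mixed on ice before the test compound was added. Complexes were trapped with SDS and resolved by ethidium bromide gel electrophoresis.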

yeast topoisomerase II = target: T3, yeast topoisomerase II (Saccharomyces cerevisiae, UniProt P06786); test: ATP/NADH-coupled DNA-independent ATPase assay, purified enzyme; type: biochemical
T3 sequence (P06786 1-1428): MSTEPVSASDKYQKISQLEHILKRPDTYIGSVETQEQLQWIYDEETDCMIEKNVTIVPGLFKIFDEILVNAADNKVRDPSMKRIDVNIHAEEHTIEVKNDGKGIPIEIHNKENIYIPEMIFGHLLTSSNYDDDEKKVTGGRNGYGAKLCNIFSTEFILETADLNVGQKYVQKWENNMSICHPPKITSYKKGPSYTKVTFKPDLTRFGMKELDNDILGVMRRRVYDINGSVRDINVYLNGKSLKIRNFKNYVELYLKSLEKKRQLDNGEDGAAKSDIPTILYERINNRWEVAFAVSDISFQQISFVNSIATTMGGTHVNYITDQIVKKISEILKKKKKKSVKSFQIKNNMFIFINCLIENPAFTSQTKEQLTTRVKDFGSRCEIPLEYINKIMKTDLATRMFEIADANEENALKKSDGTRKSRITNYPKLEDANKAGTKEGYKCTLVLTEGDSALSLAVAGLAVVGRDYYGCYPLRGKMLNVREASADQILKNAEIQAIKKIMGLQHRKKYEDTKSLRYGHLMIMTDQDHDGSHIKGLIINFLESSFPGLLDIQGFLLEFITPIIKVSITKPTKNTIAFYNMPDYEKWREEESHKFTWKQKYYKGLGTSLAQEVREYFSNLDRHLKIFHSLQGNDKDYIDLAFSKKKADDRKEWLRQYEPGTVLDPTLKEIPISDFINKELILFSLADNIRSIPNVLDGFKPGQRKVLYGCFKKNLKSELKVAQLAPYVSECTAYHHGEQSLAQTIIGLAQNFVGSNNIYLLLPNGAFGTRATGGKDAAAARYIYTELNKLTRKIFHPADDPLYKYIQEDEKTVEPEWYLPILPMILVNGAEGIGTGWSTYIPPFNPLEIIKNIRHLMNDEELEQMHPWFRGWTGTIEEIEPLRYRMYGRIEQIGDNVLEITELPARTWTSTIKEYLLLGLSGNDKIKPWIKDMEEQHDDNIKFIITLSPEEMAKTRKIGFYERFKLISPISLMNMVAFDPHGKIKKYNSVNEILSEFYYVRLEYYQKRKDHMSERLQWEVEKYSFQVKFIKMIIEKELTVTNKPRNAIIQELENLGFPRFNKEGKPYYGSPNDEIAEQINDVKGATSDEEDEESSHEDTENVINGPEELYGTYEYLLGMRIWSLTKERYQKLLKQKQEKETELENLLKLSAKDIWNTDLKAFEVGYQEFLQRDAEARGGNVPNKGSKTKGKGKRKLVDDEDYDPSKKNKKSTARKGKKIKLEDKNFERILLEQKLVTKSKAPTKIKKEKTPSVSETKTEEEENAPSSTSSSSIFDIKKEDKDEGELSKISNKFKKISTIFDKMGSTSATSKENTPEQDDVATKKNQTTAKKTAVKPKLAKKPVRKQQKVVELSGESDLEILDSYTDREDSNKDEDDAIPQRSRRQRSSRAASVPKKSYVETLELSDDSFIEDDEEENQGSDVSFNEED

topoisomerase IIβ = topoisomerase IIβ (Homo sapiens, UniProt Q02880); test: cellular ICE assay of covalent enzyme-DNA complexes in K562 cells; type: cell-based
topoisomerase IIβ, sequence (Q02880 2-1626): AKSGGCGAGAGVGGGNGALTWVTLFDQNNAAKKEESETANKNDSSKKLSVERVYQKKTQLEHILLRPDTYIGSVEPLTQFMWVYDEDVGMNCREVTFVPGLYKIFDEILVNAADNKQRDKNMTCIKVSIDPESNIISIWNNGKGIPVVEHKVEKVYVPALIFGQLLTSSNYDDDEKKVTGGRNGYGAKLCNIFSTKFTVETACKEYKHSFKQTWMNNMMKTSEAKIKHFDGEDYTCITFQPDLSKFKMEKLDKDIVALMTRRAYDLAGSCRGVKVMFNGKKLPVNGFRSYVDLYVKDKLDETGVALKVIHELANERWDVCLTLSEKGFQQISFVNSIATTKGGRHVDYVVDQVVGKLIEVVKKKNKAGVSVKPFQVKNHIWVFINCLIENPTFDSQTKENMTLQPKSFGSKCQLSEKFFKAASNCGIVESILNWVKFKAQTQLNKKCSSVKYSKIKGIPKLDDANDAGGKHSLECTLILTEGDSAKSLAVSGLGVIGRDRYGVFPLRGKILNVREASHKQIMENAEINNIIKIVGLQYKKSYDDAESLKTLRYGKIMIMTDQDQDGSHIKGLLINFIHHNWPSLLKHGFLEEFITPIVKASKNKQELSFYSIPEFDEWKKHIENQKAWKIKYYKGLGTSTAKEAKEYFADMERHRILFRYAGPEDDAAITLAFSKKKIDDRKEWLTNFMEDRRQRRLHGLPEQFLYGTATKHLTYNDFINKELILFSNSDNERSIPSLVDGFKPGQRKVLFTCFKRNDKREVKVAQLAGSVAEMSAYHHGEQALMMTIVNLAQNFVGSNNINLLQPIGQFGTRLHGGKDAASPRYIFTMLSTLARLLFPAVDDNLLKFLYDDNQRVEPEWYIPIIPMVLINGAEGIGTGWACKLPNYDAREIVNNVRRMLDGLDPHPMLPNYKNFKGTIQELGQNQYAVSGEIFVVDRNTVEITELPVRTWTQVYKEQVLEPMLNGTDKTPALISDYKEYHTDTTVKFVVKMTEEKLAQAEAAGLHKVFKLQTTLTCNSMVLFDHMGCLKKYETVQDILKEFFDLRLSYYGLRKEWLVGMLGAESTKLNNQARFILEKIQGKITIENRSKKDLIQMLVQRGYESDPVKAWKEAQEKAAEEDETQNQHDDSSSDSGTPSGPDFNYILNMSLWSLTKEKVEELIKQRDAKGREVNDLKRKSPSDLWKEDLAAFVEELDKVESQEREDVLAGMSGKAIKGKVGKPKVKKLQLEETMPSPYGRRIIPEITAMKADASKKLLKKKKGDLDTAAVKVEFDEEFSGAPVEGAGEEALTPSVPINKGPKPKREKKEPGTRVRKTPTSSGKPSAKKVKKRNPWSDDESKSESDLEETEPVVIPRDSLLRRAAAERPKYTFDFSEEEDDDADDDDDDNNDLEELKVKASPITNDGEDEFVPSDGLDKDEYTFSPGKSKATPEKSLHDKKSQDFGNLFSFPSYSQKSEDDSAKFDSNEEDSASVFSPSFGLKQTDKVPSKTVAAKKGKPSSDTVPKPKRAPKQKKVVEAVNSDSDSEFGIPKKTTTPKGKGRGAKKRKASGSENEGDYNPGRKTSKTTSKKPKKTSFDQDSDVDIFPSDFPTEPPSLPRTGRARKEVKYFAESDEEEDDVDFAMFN

T1 sequence (P11388 whole entry): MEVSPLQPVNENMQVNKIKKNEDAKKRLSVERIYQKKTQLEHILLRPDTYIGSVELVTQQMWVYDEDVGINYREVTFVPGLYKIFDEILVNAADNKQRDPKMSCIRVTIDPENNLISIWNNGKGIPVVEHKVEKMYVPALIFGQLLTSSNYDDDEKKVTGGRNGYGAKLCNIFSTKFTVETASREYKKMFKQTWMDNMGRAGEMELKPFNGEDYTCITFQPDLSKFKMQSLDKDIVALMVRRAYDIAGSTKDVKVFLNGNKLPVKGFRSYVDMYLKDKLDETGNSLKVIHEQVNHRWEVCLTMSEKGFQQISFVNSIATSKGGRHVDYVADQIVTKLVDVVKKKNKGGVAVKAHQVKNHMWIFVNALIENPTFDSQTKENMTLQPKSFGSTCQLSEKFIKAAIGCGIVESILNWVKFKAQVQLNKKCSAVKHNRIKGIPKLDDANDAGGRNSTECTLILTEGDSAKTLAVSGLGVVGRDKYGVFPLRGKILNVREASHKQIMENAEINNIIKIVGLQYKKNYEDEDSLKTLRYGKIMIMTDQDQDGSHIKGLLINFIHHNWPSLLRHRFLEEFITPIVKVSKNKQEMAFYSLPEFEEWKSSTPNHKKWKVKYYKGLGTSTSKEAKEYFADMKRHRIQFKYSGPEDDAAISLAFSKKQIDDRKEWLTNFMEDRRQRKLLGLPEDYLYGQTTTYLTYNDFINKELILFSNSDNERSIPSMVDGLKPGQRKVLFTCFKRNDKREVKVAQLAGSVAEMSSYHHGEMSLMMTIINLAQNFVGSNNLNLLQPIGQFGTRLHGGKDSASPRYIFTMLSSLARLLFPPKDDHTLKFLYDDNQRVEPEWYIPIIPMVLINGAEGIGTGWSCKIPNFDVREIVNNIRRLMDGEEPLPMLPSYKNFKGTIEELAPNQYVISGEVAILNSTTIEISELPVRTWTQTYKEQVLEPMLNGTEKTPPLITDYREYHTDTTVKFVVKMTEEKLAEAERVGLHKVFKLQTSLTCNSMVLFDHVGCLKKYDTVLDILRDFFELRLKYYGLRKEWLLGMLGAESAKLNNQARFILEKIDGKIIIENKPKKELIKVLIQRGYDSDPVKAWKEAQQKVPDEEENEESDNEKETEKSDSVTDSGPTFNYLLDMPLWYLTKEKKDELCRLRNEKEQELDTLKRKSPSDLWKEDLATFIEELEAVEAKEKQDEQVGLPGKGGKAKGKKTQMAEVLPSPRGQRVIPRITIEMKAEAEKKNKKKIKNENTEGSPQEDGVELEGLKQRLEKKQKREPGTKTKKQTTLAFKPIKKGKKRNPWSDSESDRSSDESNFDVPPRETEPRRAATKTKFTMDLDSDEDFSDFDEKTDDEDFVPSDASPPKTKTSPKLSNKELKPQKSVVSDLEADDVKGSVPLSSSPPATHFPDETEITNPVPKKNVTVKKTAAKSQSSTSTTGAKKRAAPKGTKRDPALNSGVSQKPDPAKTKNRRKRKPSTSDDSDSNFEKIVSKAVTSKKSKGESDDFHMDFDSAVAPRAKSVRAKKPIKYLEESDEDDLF

| Compound | IC50 (topoisomerase IIα [1]) | IC50 (topoisomerase I) | IC50 (topoisomerase IIα [2]) | Ki (yeast topoisomerase II) | cellular ICE assay of covalent enzyme-DNA complexes in K562 cells (topoisomerase IIβ) |
| --- | --- | --- | --- | --- | --- |
| Nc1ncnc2c1ncn2[C@@H]1O[C@H](COP(=O)(O)OP(=O)(O)NP(=O)(O)O)[C@@H](O)[C@H]1O [AMP-PNP] | 2000 ± 400 nM | – | – | – | – |
| CN1CCN(c2ccc3nc(-c4c(N)c5c(F)cccc5[nH]c4=O)[nH]c3c2)CC1 [dovitinib] | – | 6.2 ± 1.7 µM | 13 ± 4 µM | 2400 ± 1500 nM | Both dovitinib and etoposide also induced concentration dependent increases in the amount of the topoisomerase IIβ-covalent complex |
| COc1cc([C@@H]2c3cc4c(cc3[C@@H](O[C@@H]3O[C@@H]5CO[C@@H](C)O[C@H]5[C@H](O)[C@H]3O)[C@H]3COC(=O)[C@H]23)OCO4)cc(OC)c1O [etoposide, reference compound] | – | – | – | – | Both dovitinib and etoposide also induced concentration dependent increases in the amount of the topoisomerase IIβ-covalent complex |

— publication PMC3501595 (Biochemical pharmacology, 2012)
